Most compounds without a hit are left out; they make up all but 3.1% or so of the library.
OX1R antag-1 – OX1R (HCRTR1) antagonists, primary screen, fluorescence, CHO/OX1R cells, Fluo-8 calcium, orexin A; Orexin/Hypocretin receptor type 1 (Homo sapiens), O43613; Fluo-8 calcium fluorescence; inhibition, % at 5 µM; 330,000 compounds, 0.43% hits; AID 434989, 2010;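 active = inhibition above its plate's threshold, mean inhibition of all tested compounds on the plate plus 3 SD, cut at about 37% in these data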;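 note: 0% = orexin A challenge wells and 100% = SB-334867-A antagonist wells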
Target sequence (O43613 whole entry, looked up): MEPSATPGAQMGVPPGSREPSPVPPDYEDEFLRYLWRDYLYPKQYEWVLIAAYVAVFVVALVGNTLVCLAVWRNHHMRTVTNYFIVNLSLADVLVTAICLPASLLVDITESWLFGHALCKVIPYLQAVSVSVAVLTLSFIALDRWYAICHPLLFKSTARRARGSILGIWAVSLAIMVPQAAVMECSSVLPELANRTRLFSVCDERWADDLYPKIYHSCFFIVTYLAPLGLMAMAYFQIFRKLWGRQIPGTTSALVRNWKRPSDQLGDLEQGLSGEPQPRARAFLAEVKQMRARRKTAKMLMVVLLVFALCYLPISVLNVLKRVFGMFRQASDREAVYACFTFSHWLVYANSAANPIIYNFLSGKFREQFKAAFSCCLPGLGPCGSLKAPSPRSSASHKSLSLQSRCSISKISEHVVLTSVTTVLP
GPR7 antagonist – GPR7 receptor antagonists, primary screen, cell-based, fluorescence, single concentration | GPR7-expressing cells, fluorescence antagonist assay | inhibition, % at 4.4 µM | 290,000 compounds, 1.1% hits; in the data active = inhibition above about 16%, passing the limit was not always enough;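 note: cells stimulated with the agonist NPW; 0% = agonist with vehicle and 100% = vehicle without agonist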
CHO parental Ca – ATP-evoked calcium signal inhibitors, parental CHO, primary screen, counter-screen for OX1R antagonist project, cell-based, fluorescence, Fluo-8 calcium dye; parental CHO-K1, ATP-induced calcium, Fluo-8 fluorescence; inhibition, % at 5.6 µM; 330,000 compounds, 0.63% hits; AID 463079, 2010;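 active = inhibition above that plate's mean sample inhibition plus 3 SD, cut at about 26% in these data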;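 note: 0% = ATP-challenged DMSO wells and 100% = DMSO wells without ATP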
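Assay system – parental CHO cells · Reagent – ATP stimulus · Detection – intracellular calcium via Fluo-8 no-wash fluorescent dye · Evaluation – percent inhibition of ATP-evoked calcium rise, normalized to controls · Controls – ATP wells versus no-ATP DMSO wells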
GalR3 antagonist – GalR3 antagonists in HEK293 cells, primary screen, cell-based, fluorescence readout. inhibition, % at 3 µM. HEK293 GalR3-CNG cAMP membrane potential fluorescence; galR3 body fused to GalR1 C-terminus. 360,000 compounds, 0.44% hits;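 active = inhibition above the screen-wide average plus 3 SD, cut at about 13% in these data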;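 note: forskolin and galanin both at EC90 stimulate the cells; cAMP rise reported by CNG channel membrane potential dye signal; 0% = forskolin plus galanin with DMSO and 100% = forskolin alone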
OX1R antag-2 – antagonists of human orexin 1 receptor (OX1R); OX1R-expressing cells, FRET antagonist read-out; Orexin/Hypocretin receptor type 1 (Homo sapiens), O43613; inhibition, % at 6.6 µM; 330,000 compounds, 1.8% hits; in the data active = inhibition mostly above about 38%, no sharp cut-off; inactive = mostly below about 40%;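 note: 0% = agonist challenge alone and 100% = reference antagonist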
* = called active by the depositor; . = no result given.

SMILES	OX1R antag-1	GPR7 antagonist	CHO parental Ca	GalR3 antagonist	OX1R antag-2
COc1cccc(NC(=O)C2CCCN(S(=O)(=O)c3cccc4nsnc34)C2)c1 (stereo not drawn)	23	-3	-14	0	85*
CCc1nc2n(n1)C(O)c1cc([N+](=O)[O-])ccc1S2 (stereo not drawn)	-10	-7	-8	-1	46*
CCCCn1nnnc1C1(C)CCC(=O)N1CCc1ccccc1F (stereo not drawn)	.	.	.	-8	.
COc1cc(/C=C/c2nc(N)nc(-c3ccccc3O)n2)cc(OC)c1OC	-35	-4	-16	1	16
Cc1ccccc1NC(=O)CSc1nnc2ccc(-c3cccnc3)nn12	-19	.	-7	-1	54*
O=C(N/N=C/C(Br)=C\c1ccccc1)c1cccs1	-7	-12	-10	-3	40*
Cc1ccc(S(=O)(=O)Nc2ccc3c(c2)n(C)c(=O)n3C)c(C)c1	5	-13	-1	1	30
Nc1ccc2c3c(cccc13)CC2	71*	1	60*	-4	13
CN(C)C=Nc1ccc2nc3c(cc2c1)[nH]c1ccccc13	8	2	-2	-7	55*
CCCCNc1ccc2c(c1)OC[C@H](C)NS2(=O)=O	.	.	.	-3	.
CCn1c(O)c(N=NC(=O)CNc2ccc(C)cc2)c2ccccc21	-23	3	-17	-6	28
CC1CCCN(S(=O)(=O)c2cc3c4c(c2)CCN4C(=O)CC3)C1 (stereo not drawn)	-27	.	-27	-1	15
CCCCCCCCCn1c2c(c(=N)c3c1CCC3)CCCC2	.	68*	.	.	.
COC(=O)c1ccc(COC(=O)c2[nH]c(C)c(C(C)=O)c2C)o1	11	7	38*	7	45
